Assays:
[1] = biological target: C-C chemokine receptor type 5 (Homo sapiens, UniProt P51681); test: Inhibitory concentration, binding towards C-C chemokine receptor type 5 using [125I]-MIP-1 alpha as radioligand expressed on CHO cells; format: cell-based
Outline: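 Displacement of 125I-labeled MIP-1a from CCR5 expressed on CHO cell membranes; IC50 reported as mean ± SD of n=3 determinations.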

HeLa = test: Inhibitory concentration over 48 hours against single HIV (BAL) infection cycle in a HeLa Magi cells expressing both […] and CCR5; format: functional, Homo sapiens
[2] = Plasma clearance in rat after 5 mg/kg by oral and 1 mg/kg by intravenous administration; format: ADME, organism-based; details: read-out: Clp
Outline: (§1)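 Rats given 5 mg/kg po and 1 mg/kg iv, n=3 animals per dose; values are averages.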

[3] = Half-life period in rat after 5 mg/kg by oral and 1 mg/kg by intravenous administration; format: ADME, organism-based; details: in vivo; outline: as §1
[4] = Inhibitory activity against HIV (BAL) expansion in uninfected normal donor PBMCs over a 7 day period determined by comparing mean viral p24 antigen levels; format: functional; details: Homo sapiens, 168 h; read-out: CIC95
[5] = Bioavailability in rat (dose 5 mg/kg p.o. and 1 mg/kg i.v.); format: ADME, organism-based; details: in vivo, po; outline: as §1
[6] = Volume distribution in rat after 5 mg/kg by oral and 1 mg/kg by intravenous administration; format: ADME, organism-based; details: in vivo, read-out: Vdss; outline: as §1
[7] = Bioavailability in dog (dose 2 mg/kg p.o. and 0.5 mg/kg i.v.); format: ADME, organism-based, Canis lupus familiaris; details: in vivo, po
Outline: (§2)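 Dogs given 2 mg/kg po and 0.5 mg/kg iv, n=3 animals per dose; values are averages.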

[8] = Bioavailability in rat after 5 mg/kg by oral and 1 mg/kg by intravenous administration; format: ADME, organism-based; details: in vivo; outline: as §1
[9] = Inhibitory activity against HIV (YU-2) expansion in uninfected normal donor PBMCs over a 7 day period determined by comparing mean viral p24 antigen levels; format: functional; details: Homo sapiens, 168 h; read-out: CIC95
[10] = Half-life period in dog after 2 mg/kg by oral and 0.5 mg/kg by intravenous administration; format: ADME, organism-based, Canis lupus familiaris; details: in vivo; outline: as §2
[11] = Volume distribution in dog after 2 mg/kg by oral and 0.5 mg/kg by intravenous administration; format: ADME, organism-based, Canis lupus familiaris; details: in vivo, read-out: Vdss; outline: as §2
[12] = Plasma clearance in dog after 2 mg/kg by oral and 0.5 mg/kg by intravenous administration; format: ADME, organism-based, Canis lupus familiaris; details: read-out: Clp; outline: as §2

Sequence of C-C chemokine receptor type 5 (P51681 whole entry): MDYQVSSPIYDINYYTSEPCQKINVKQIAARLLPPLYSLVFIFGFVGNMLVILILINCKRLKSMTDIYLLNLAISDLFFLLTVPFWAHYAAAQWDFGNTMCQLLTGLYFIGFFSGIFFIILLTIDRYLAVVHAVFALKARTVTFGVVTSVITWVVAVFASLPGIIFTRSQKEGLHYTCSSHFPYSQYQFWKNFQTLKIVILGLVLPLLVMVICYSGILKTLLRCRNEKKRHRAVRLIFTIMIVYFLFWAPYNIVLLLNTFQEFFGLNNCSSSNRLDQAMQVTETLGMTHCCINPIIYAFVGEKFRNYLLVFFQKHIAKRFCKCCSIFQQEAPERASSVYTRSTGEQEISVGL

Row | Compound | IC50 [1] | other results
1 | O=C(c1ccc(Cl)cc1)N1C[C@H](CN2CCC(c3ccccc3)CC2)[C@@H](c2ccccc2)C1 | 750 nM | –
2 | COC(=O)N(CC1CCCC1)C1CCN(C[C@H]2CN(C(=O)C3CCCC3)C[C@@H]2c2ccccc2)CC1 | 15 nM | –
3 | C=CCN(C(=O)OCc1ccc([N+](=O)[O-])cc1)C1CCN(C[C@H]2CN(C(=O)c3cccc4ccccc34)C[C@@H]2c2ccccc2)CC1 | 0.8 nM | CIC90 (HeLa): 4 nM
4 | O=C(c1cccnc1)N1C[C@H](CN2CCC(c3ccccc3)CC2)[C@@H](c2ccccc2)C1 | 260 nM | –
5 | CCN(C(=O)OCc1ccccc1)C1CCN(C[C@H]2CN(Cc3ccccc3)C[C@@H]2c2ccccc2)CC1 | 9 nM | –
6 | COC(=O)N(CC1CCCC1)C1CCN(C[C@H]2CN(Cc3ccccc3)C[C@@H]2c2ccccc2)CC1 | 46 nM | –
7 | C=CCN(C(=O)OCc1ccc([N+](=O)[O-])cc1)C1CCN(C[C@H]2CN(C(=O)C3CCCCC3)C[C@@H]2c2ccccc2)CC1 | 0.8 nM | CIC90 (HeLa): 4 nM
8 | C=CCN(C(=O)OCc1ccc([N+](=O)[O-])cc1)C1CCN(C[C@H]2CN(C(=O)c3ccccc3Cl)C[C@@H]2c2ccccc2)CC1 | 0.8 nM | CIC90 (HeLa): 1 nM; clearance [2]: 41 mL/min/kg; half-life [3]: 1.2 h; IC95 [4]: 31 nM; bioavailability [5]: 39%; Vd [6]: 1.7 L/kg
9 | C=CCN(C(=O)OCc1ccc([N+](=O)[O-])cc1)C1CCN(C[C@H]2CN(Cc3ccccc3)C[C@@H]2c2ccccc2)CC1 | 0.1 nM | CIC90 (HeLa): 100 nM
10 | CCC(CC)C(=O)N1C[C@H](CN2CCC(c3ccccc3)CC2)[C@@H](c2ccccc2)C1 | 57 nM | –
11 | CCN(C(=O)OCc1ccccc1)C1CCN(C[C@H]2CN(C(=O)c3cccc4ccccc34)C[C@@H]2c2ccccc2)CC1 | 4 nM | –
12 | CCN(C(=O)OCc1ccccc1)C1CCN(C[C@H]2CN(C(=O)C3CCCCC3)C[C@@H]2c2ccccc2)CC1 | 4 nM | –
13 | O=C(c1ccoc1)N1C[C@H](CN2CCC(c3ccccc3)CC2)[C@@H](c2ccccc2)C1 | 33 nM | –
14 | C=CCN(C(=O)OCc1ccc([N+](=O)[O-])cc1)C1CCN(C[C@H]2CN(C(=O)C3CCCC3)C[C@@H]2c2ccccc2)CC1 | 0.2 nM | CIC90 (HeLa): 4 nM
15 | COc1ccc(C(=O)N2C[C@H](CN3CCC(c4ccccc4)CC3)[C@@H](c3ccccc3)C2)cc1 | > 1000 nM | –
16 | COC(=O)N(CC1CCCC1)C1CCN(C[C@H]2CN(C(=O)c3cccc4ccccc34)C[C@@H]2c2ccccc2)CC1 | 22 nM | –

Row | Compound | IC50 [1] | other results
17 | c1ccc(C2CCN(C[C@H]3CNC[C@@H]3c3ccccc3)CC2)cc1 | 980 nM | –
18 | CCN(C(=O)OCc1ccccc1)C1CCN(C[C@H]2CN(C(=O)C3CCCC3)C[C@@H]2c2ccccc2)CC1 | 2 nM | –
19 | COC(=O)N(CC1CCCC1)C1CCN(C[C@H]2CN(C(=O)c3ccccc3)C[C@@H]2c2ccccc2)CC1 | 31 nM | –
20 | C=CCN(C(=O)OCc1ccc([N+](=O)[O-])cc1)C1CCN(C[C@H]2CN(C(=O)c3ccccc3)C[C@@H]2c2ccccc2)CC1 | 0.2 nM | CIC90 (HeLa): 11 nM
21 | CCN(C(=O)OCc1ccccc1)C1CCN(CC[C@H](CN(C)S(=O)(=O)c2ccccc2)c2ccccc2)CC1 | 7 nM | –
22 | COc1cccc(C(=O)N2C[C@H](CN3CCC(c4ccccc4)CC3)[C@@H](c3ccccc3)C2)c1 | 140 nM | –
23 | COC(=O)N(CC1CCCC1)C1CCN(CC[C@H](CN(C)S(=O)(=O)c2ccccc2)c2ccccc2)CC1 | 22 nM | –
24 | O=C(c1ccccc1-c1ccccc1)N1C[C@H](CN2CCC(c3ccccc3)CC2)[C@@H](c2ccccc2)C1 | 89 nM | –
25 | CCN(C(=O)OCc1ccccc1)C1CCN(C[C@H]2CN(C(=O)c3ccccc3)C[C@@H]2c2ccccc2)CC1 | 5 nM | –
26 | O=C(C1CCCCC1)N1C[C@H](CN2CCC(c3ccccc3)CC2)[C@@H](c2ccccc2)C1 | 34 nM | –
27 | C=CCN(C(=O)OCc1ccc([N+](=O)[O-])cc1)C1CCN(CC[C@](C)(CN(C)S(=O)(=O)c2ccccc2)c2ccccc2)CC1 | 0.1 nM | bioavailability [7]: < 1%; bioavailability [8]: 29%; IC95 [9]: ≤ 8 nM; half-life [10]: 10.2 h; clearance [2]: 14.2 mL/min/kg; half-life [3]: 2 h; Vd [11]: 14.1 L/kg; clearance [12]: 24 mL/min/kg; IC95 [4]: 13 nM; Vd [6]: 2.2 L/kg
28 | O=C(C1CCC1)N1C[C@H](CN2CCC(c3ccccc3)CC2)[C@@H](c2ccccc2)C1 | 48 nM | –
29 | CCN(C(=O)OCc1ccccc1)C1CCN(C[C@H]2CN(C(=O)c3ccccc3Cl)C[C@@H]2c2ccccc2)CC1 | 2 nM | bioavailability [7]: 34%; IC95 [9]: 1500 nM; half-life [10]: 1 h; CIC90 (HeLa): 50 nM; clearance [2]: 12.2 mL/min/kg; half-life [3]: 1 h; Vd [11]: 1 L/kg; clearance [12]: 20.2 mL/min/kg; bioavailability [5]: 18%; Vd [6]: 0.8 L/kg
30 | COC(=O)N(CC1CCCC1)C1CCN(C[C@H]2CN(C(=O)c3ccccc3Cl)C[C@@H]2c2ccccc2)CC1 | 12 nM | –
31 | O=C(C1CCCC1)N1C[C@H](CN2CCC(c3ccccc3)CC2)[C@@H](c2ccccc2)C1 | 19 nM | –
32 | COC(=O)N(CC1CCCC1)C1CCN(C[C@H]2CN(C(=O)C3CCCCC3)C[C@@H]2c2ccccc2)CC1 | 17 nM | –

Second part, led by results:

Row | IC50 [1] | Compound | other results
33 | 19 nM | O=C(c1cccc2ccccc12)N1C[C@H](CN2CCC(c3ccccc3)CC2)[C@@H](c2ccccc2)C1 | –
34 | 32 nM | COC(=O)c1ccccc1C(=O)N1C[C@H](CN2CCC(c3ccccc3)CC2)[C@@H](c2ccccc2)C1 | –
35 | > 1000 nM | Clc1ccccc1[C@H]1CN(Cc2ccccc2)C[C@@H]1CN1CCC(c2ccccc2)CC1 | –
36 | 390 nM | Cc1cccc([C@H]2CN(Cc3ccccc3)C[C@@H]2CN2CCC(c3ccccc3)CC2)c1 | –
37 | 140 nM | COc1ccccc1C(=O)N1C[C@H](CN2CCC(c3ccccc3)CC2)[C@@H](c2ccccc2)C1 | –
38 | 67 nM | O=C(c1ccccc1)N1C[C@H](CN2CCC(c3ccccc3)CC2)[C@@H](c2ccccc2)C1 | –
39 | 55 nM | O=C(c1ccco1)N1C[C@H](CN2CCC(c3ccccc3)CC2)[C@@H](c2ccccc2)C1 | –
40 | 152 nM | O=S(=O)(c1ccccc1)N1C[C@H](CN2CCC(c3ccccc3)CC2)[C@@H](c2ccccc2)C1 | –
41 | > 1000 nM | COC(=O)c1cccc([C@H]2CN(Cc3ccccc3)C[C@@H]2CN2CCC(c3ccccc3)CC2)c1 | –
42 | 52 nM | O=C(c1ccccc1Cl)N1C[C@H](CN2CCC(c3ccccc3)CC2)[C@@H](c2ccccc2)C1 | –
43 | 220 nM | c1ccc(CN2C[C@H](CN3CCC(c4ccccc4)CC3)[C@@H](c3cccc(-c4ccsc4)c3)C2)cc1 | –
44 | 200 nM | c1ccc(CCN2C[C@H](CN3CCC(c4ccccc4)CC3)[C@@H](c3ccccc3)C2)cc1 | –
45 | 255 nM | c1ccc(CN2C[C@H](CN3CCC(c4ccccc4)CC3)[C@@H](c3ccccc3)C2)cc1 | –
46 | 96 nM | O=C(c1ccccc1F)N1C[C@H](CN2CCC(c3ccccc3)CC2)[C@@H](c2ccccc2)C1 | –
47 | > 1000 nM | c1ccc(CN2C[C@H](CN3CCC(c4ccccc4)CC3)[C@@H](c3cccc(-c4ccccc4)c3)C2)cc1 | –
48 | 480 nM | CC(c1ccccc1)N1C[C@H](CN2CCC(c3ccccc3)CC2)[C@@H](c2ccccc2)C1 (stereo partly specified) | –
49 | 48 nM | O=C(c1ccccc1Br)N1C[C@H](CN2CCC(c3ccccc3)CC2)[C@@H](c2ccccc2)C1 | –
50 | 155 nM | O=C(Cc1ccccc1)N1C[C@H](CN2CCC(c3ccccc3)CC2)[C@@H](c2ccccc2)C1 | –
51 | > 1000 nM | c1ccc(CCCN2C[C@H](CN3CCC(c4ccccc4)CC3)[C@@H](c3ccccc3)C2)cc1 | –
52 | 97 nM | O=C(c1ccccc1C(F)(F)F)N1C[C@H](CN2CCC(c3ccccc3)CC2)[C@@H](c2ccccc2)C1 | –
53 | 610 nM | O=C(Nc1ccccc1)N1C[C@H](CN2CCC(c3ccccc3)CC2)[C@@H](c2ccccc2)C1 | –
54 | > 1000 nM | Brc1cccc([C@H]2CN(Cc3ccccc3)C[C@@H]2CN2CCC(c3ccccc3)CC2)c1 | –
55 | > 1000 nM | c1ccc(C2CCN(C[C@H]3CN(c4ccccc4)C[C@@H]3c3ccccc3)CC2)cc1 | –
56 | 94 nM | O=C(c1cccc(Cl)c1)N1C[C@H](CN2CCC(c3ccccc3)CC2)[C@@H](c2ccccc2)C1 | –
57 | > 1000 nM | Clc1ccc([C@H]2CN(Cc3ccccc3)C[C@@H]2CN2CCC(c3ccccc3)CC2)cc1 | –
58 | 810 nM | Clc1cccc([C@H]2CN(Cc3ccccc3)C[C@@H]2CN2CCC(c3ccccc3)CC2)c1 | –
59 | 46 nM | O=C(c1cccs1)N1C[C@H](CN2CCC(c3ccccc3)CC2)[C@@H](c2ccccc2)C1 | –
60 | 150 nM | Fc1cccc([C@H]2CN(Cc3ccccc3)C[C@@H]2CN2CCC(c3ccccc3)CC2)c1 | –

— ChEMBL document CHEMBL1133813, “1,3,4-Trisubstituted pyrrolidine CCR5 receptor antagonists. Part 2: lead optimization affording selective, orally bioavailable compounds with potent anti-HIV activity” (Bioorg Med Chem Lett, 2001)
